Experimental data taken from publication PMC8148061 (Acta Pharmaceutica Sinica. B, 2020).
“Also recorded” adds a separate entry of the source.

Columns and labels:
[1] = tested on: K562; assay: Antiproliferation cell assay; assay type: cell-based, human; conditions: Homo sapiens, K562, 72 h, read-out: Cellular inhibition IC50 K562
Procedure, shortened: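 K562 (ATCC) cells were grown in RPMI-1640 with 10% FBS, penicillin, streptomycin and 2 mmol/L glutamine at 37 °C in humidified CO2. Log-phase cells were seeded at ~3000/well, rested overnight, then exposed to test compound or vehicle for 72 h (10 mmol/L DMSO stocks). CCK-8 was read as OD450−OD650, with viability normalised to no-cell blank and vehicle wells. IC50 came from concentration–response curve fitting, mean ± SD.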

[2] = tested on: Ba/F3 Bcr-Abl^T315I; assay: Antiproliferation cell assay; assay type: cell-based; conditions: Mus musculus, BaF3, 72 h, read-out: Cellular inhibition IC50 Ba/F3 Bcr-Abl^T315I
[3] = tested on: Ba/F3 Bcr-Abl^WT; assay: Antiproliferation cell assay; assay type: cell-based; conditions: Mus musculus, BaF3, 72 h, read-out: Cellular inhibition IC50 Ba/F3 Bcr-Abl^WT
[4] = biological target: Bcr-Abl^T315I (Homo sapiens, UniProt P00519+P11274, T315I); assay: Western blot degradation study in Ba/F3 cells expressed Bcr-Abl^T315I; assay type: cell-based; conditions: for DR against Ba/F3 Bcr-Abl^T315I (%) 100 nmol/L / DR against Ba/F3 Bcr-Abl^T315I (%) 300 nmol/L: 24 h treatment, Western blot
[5] = biological target: Bcr-Abl^WT (Homo sapiens, UniProt P00519+P11274); assay: Western blot degradation study in K562 cells; assay type: cell-based
[6] = Pharmacokinetics in mice, single i.p. injection; assay type: in vivo, ICR mice; conditions: 20 mg/kg
[7] = biological target: Bcr-Abl^T315I / CRBN E3 ligase (UniProt P00519+P11274+Q8C7D2, T315I); assay: Co-immunoprecipitation in Ba/F3 Bcr-Abl^T315I cells; assay type: cell-based; conditions: 24 h treatment
Procedure, shortened: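 After 24 h exposure to a range of test compound concentrations, cells were lysed on ice in RIPA with protease and phosphatase inhibitors. Protein was BCA-quantified and equalised; ~4/5 of each lysate went to IP and the rest served as input. Anti-c-Abl antibody was added overnight at 4 °C, then protein A+G agarose for 2 h at 4 °C. Beads were washed five times in RIPA without inhibitors, and complexes were immunoblotted for CRBN.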

[8] = tested on: Ba/F3 Bcr-Abl^T315I xenograft; assay: In vivo antitumor efficacy, Ba/F3 Bcr-Abl^T315I xenograft model; set-up: species or system CB17-SCID mice
Procedure, shortened: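 Ba/F3 Bcr-AblT315I cells in normal saline were implanted s.c. in the right flank of CB17-SCID mice (2 × 10^6 cells/0.1 mL). Mice were randomised at mean tumour volume 100–200 mm3 and dosed i.p. every two days at 10 or 20 mg/kg. Vehicle was 5% DMSO + 10% solutol + 85% saline. Body weight and tumour volume (L × W²/2) were recorded every two days. Terminal tumours were formalin-fixed, paraffin-sectioned and TUNEL-stained.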

IC50 [1] | IC50 [2] | IC50 [3] | DR against Ba/F3 Bcr-Abl^T315I (%) 100 nmol/L ([4]; 100 nmol/L) | DR against Ba/F3 Bcr-Abl^T315I (%) 300 nmol/L [4] | SMILES | further results
1.6 ± 0.7 nM | 31 ± 11.7 nM | 6.8 ± 5.3 nM | 2.59% | 20.62% | Cc1ccc(C(=O)Nc2ccc(CN3CCN(C)CC3)c(C(F)(F)F)c2)cc1C#Cc1cnc2[nH]ncc2c1 [GZD824, reference compound] | –
7.9 ± 5.2 nM | 83.2 ± 27.8 nM | 10 ± 2.1 nM | −15.35% | 39.01% | Cc1ccc(C(=O)Nc2ccc(CN3CCN(CCOCCOCCC(=O)Nc4cccc5c4C(=O)N(C4CCC(=O)NC4=O)C5=O)CC3)c(C(F)(F)F)c2)cc1C#Cc1cnc2[nH]ncc2c1 (centres unmarked) [compound 7a, 3-((1H-Pyrazolo[3,4-b]pyridin-5-yl)ethynyl)-N-(4-((4-(2-(2-(3-((2-(2,6-dioxopiperidin-3-yl)-1,3-dioxoisoindolin-4-yl)amino)-3-oxopropoxy)ethoxy)ethyl)piperazin-1-yl)methyl)-3-(trifluoromethyl)phenyl)-4-methylbenzamide] | degradation on K562 cells expressing Bcr-Abl ([5]; 24 h treatment (data not shown)): does not exhibit obvious degradation; degradation potency relative to GZD824 ([4]; DR at 300 nmol/L): 2 fold
13.7 ± 9.3 nM | 83.4 ± 31.6 nM | 10.6 ± 2.6 nM | 16.86% | 78.34% | Cc1ccc(C(=O)Nc2ccc(CN3CCN(CCOCCOCCOCCC(=O)Nc4cccc5c4C(=O)N(C4CCC(=O)NC4=O)C5=O)CC3)c(C(F)(F)F)c2)cc1C#Cc1cnc2[nH]ncc2c1 (centres unmarked) [compound 7h, 3-((1H-Pyrazolo[3,4-b]pyridin-5-yl)ethynyl)-N-(4-((4-(2-(2-(2-(3-((2-(2,6-dioxopiperidin-3-yl)-1,3-dioxoisoindolin-4-yl)amino)-3-oxopropoxy)ethoxy)ethoxy)ethyl)piperazin-1-yl)methyl)-3-(trifluoromethyl)phenyl)-4-methylbenzamide] | improvement of DR compared with 7a ([4]; DR at 300 nmol/L): about 2 fold

The remaining lines, values behind:

SMILES | IC50 [1] | IC50 [2] | IC50 [3] | DR against Ba/F3 Bcr-Abl^T315I (%) 100 nmol/L ([4]; 100 nmol/L) | DR against Ba/F3 Bcr-Abl^T315I (%) 300 nmol/L [4] | further results
Cc1ccc(C(=O)Nc2ccc(CN3CCN(CCCCC(=O)Nc4cccc5c4C(=O)N(C4CCC(=O)NC4=O)C5=O)CC3)c(C(F)(F)F)c2)cc1C#Cc1cnc2[nH]ncc2c1 (centres unmarked) [7m, 3-((1H-Pyrazolo[3,4-b]pyridin-5-yl)ethynyl)-N-(4-((4-(5-((2-(2,6-dioxopiperidin-3-yl)-1,3-dioxoisoindolin-4-yl)amino)-5-oxopentyl)piperazin-1-yl)methyl)-3-(trifluoromethyl)phenyl)-4-methylbenzamide] | 3 ± 1.2 nM | 25 ± 10.4 nM | 4.3 ± 0.1 nM | 49.84% | 48.67% | –
Cc1ccc(C(=O)Nc2ccc(CN3CCN(CCCCCC(=O)Nc4cccc5c4C(=O)N(C4CCC(=O)NC4=O)C5=O)CC3)c(C(F)(F)F)c2)cc1C#Cc1cnc2[nH]ncc2c1 (centres unmarked) [7n, 3-((1H-Pyrazolo[3,4-b]pyridin-5-yl)ethynyl)-N-(4-((4-(6-((2-(2,6-dioxopiperidin-3-yl)-1,3-dioxoisoindolin-4-yl)amino)-6-oxohexyl)piperazin-1-yl)methyl)-3-(trifluoromethyl)phenyl)-4-methylbenzamide] | 2.1 ± 0.1 nM | 33.4 ± 1.6 nM | 4.2 ± 0.3 nM | 21.64% | 30.39% | –
Cc1ccc(C(=O)Nc2ccc(CN3CCN(CCCCCCCCC(=O)Nc4cccc5c4C(=O)N(C4CCC(=O)NC4=O)C5=O)CC3)c(C(F)(F)F)c2)cc1C#Cc1cnc2[nH]ncc2c1 (centres unmarked) [7p, 3-((1H-Pyrazolo[3,4-b]pyridin-5-yl)ethynyl)-N-(4-((4-(9-((2-(2,6-dioxopiperidin-3-yl)-1,3-dioxoisoindolin-4-yl)amino)-9-oxononyl)piperazin-1-yl)methyl)-3-(trifluoromethyl)phenyl)-4-methylbenzamide] | 14 ± 4.5 nM | 21.8 ± 8.3 nM | 4.5 nM | 3.61% | 63.47% | –
Cc1ccc(C(=O)Nc2ccc(CN3CCN(CCCCCCCCCCC(=O)Nc4cccc5c4C(=O)N(C4CCC(=O)NC4=O)C5=O)CC3)c(C(F)(F)F)c2)cc1C#Cc1cnc2[nH]ncc2c1 (centres unmarked) [7q, 3-((1H-Pyrazolo[3,4-b]pyridin-5-yl)ethynyl)-N-(4-((4-(11-((2-(2,6-dioxopiperidin-3-yl)-1,3-dioxoisoindolin-4-yl)amino)-11-oxoundecyl)piperazin-1-yl)methyl)-3-(trifluoromethyl)phenyl)-4-methylbenzamide] | 46.4 ± 21.2 nM | 70.1 ± 34.3 nM | 36.1 ± 0.9 nM | 5.33% | 14.25% | –
Cc1ccc(C(=O)Nc2ccc(CN3CCN(CCCCCCCCCCCCCCC(=O)Nc4cccc5c4C(=O)N(C4CCC(=O)NC4=O)C5=O)CC3)c(C(F)(F)F)c2)cc1C#Cc1cnc2[nH]ncc2c1 (centres unmarked) [7t, 3-((1H-Pyrazolo[3,4-b]pyridin-5-yl)ethynyl)-N-(4-((4-(15-((2-(2,6-dioxopiperidin-3-yl)-1,3-dioxoisoindolin-4-yl)amino)-15-oxopentadecyl)piperazin-1-yl)methyl)-3-(trifluoromethyl)phenyl)-4-methylbenzamide] | 190 ± 26.6 nM | 399 ± 248 nM | 363.7 ± 2.4 nM | 13.75% | 28.73% | –
Cc1ccc(C(=O)Nc2ccc(CN3CCN(CCCCCCC(=O)Nc4cccc5c4C(=O)N(C4CCC(=O)NC4=O)C5=O)CC3)c(C(F)(F)F)c2)cc1C#Cc1cnc2[nH]ncc2c1 (centres unmarked) [compound 7o, 3-((1H-Pyrazolo[3,4-b]pyridin-5-yl)ethynyl)-N-(4-((4-(7-((2-(2,6-dioxopiperidin-3-yl)-1,3-dioxoisoindolin-4-yl)amino)-7-oxoheptyl)piperazin-1-yl)methyl)-3-(trifluoromethyl)phenyl)-4-methylbenzamide] | 7.7 ± 1.8 nM | 26.8 ± 9.7 nM | 4.2 ± 0.2 nM | 69.89% | 94.23% | plasma concentration over time [6]: high plasma concentrations maintained over 48 h; treatment time after which Bcr-Abl^WT was substantially reduced in K562 cells ([5]; 100 nmol/L, time-course): 36 h; mechanism of Bcr-Abl^T315I degradation (Co-IP) [7]: mediated by CRBN E3 ubiquitin pathway; treatment time after which Bcr-Abl^T315I protein level was substantially reduced ([4]; 100 nmol/L, time-course): 6 h; Bcr-Abl^T315I degradation after preincubation with proteasome inhibitor MG132 ([4]; 20 μmol/L MG132, then 7o 24 h at 100 and 300 nmol/L): successfully rescue; treatment time of maximum degradation ([4]; Ba/F3 Bcr-Abl^T315I, time-course): 24 h; tumor growth inhibition (TGI) ([8]; 20 mg/kg, i.p., q2d, 10 consecutive days): 90.8%; body weight loss relative to the vehicle matched controls ([8]; 20 mg/kg, i.p., q2d, during the treatment): < 5%; mortality ([8]; during the treatment): no mortality; tumor growth (in words) ([8]; i.p., once every two days): substantial tumor regression; also recorded: suppresses the growth; apoptosis in xenograft tumor (TUNEL) ([8]; mouse, in vivo): induced apoptosis
